The source of these data is ChEMBL document CHEMBL2151033, “Synthesis, biological evaluation and molecular modeling of 4,6-diarylpyrimidines and diarylbenzenes as novel non-nucleosides HIV-1 reverse transcriptase inhibitors” (Eur J Med Chem, 2012).

The structures appear in SMILES notation.

For orientation: EC50 means the concentration needed to bring the measured effect to its halfway point. By CC50 is commonly meant the concentration at which the toxic effect on the cells reaches its halfway point.

The test system of data set [1] is Human immunodeficiency virus 2. Kind of data set: Antiviral activity against HIV2 ROD infected in human MT4 cells assessed as inhibition of virus-induced cytopathic effect after 5 days by MTT assay. The settings on record: Human immunodeficiency virus 2, ISOLATE ROD, MT4, 120 h. Format: functional, organism-based. In short, it runs like this:
(§1)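 Infected and mock-infected MT-4 cells (6×10^5 cells/mL, exponentially growing, spun 5 min at 220 g and resuspended) were treated with serial 5-fold compound dilutions in triplicate. Virus stock at 100-300 CCID50 was added. After 5 days, viability was read spectrophotometrically by MTT at 540 and 690 nm using the median OD of three wells. EC50 is the concentration giving 50% protection from viral cytopathic effect.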
On the technique in general: Protection from cytopathic effect is a common read-out in antiviral testing.

Data set [2] deals with Human immunodeficiency virus 1. As to the kind of experiment: Antiviral activity against HIV1 RES056 harbouring RT K103N/Y181C mutant infected in human MT4 cells assessed as inhibition of virus-induced cytopathic effect after 5 days by MTT assay. Format: functional, organism-based. The settings on record: Human immunodeficiency virus 1, RES056, MT4, 120 h. In a few lines: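 MT-4 cells (exponentially growing, spun 5 min at 220 g, resuspended at 6×10^5 cells/mL) infected with HIV-1 RES056 (K103N + Y181C) at 100-300 CCID50, with serial 5-fold compound dilutions run in triplicate alongside mock-infected wells. Viability was read by MTT at 540 and 690 nm after 5 days, using the median OD of three wells. EC50 is the concentration giving 50% protection from viral cytopathic effect.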

Data set [3] is described as follows: Cytotoxicity against human MT4 cells assessed as decrease in cell viability after 5 days by MTT assay. Format: cell-based. In short, it runs like this:
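Uninfected, mock-treated MT-4 cells (6×10^5 cells/mL) were exposed to serial 5-fold compound dilutions in triplicate wells, run alongside the infected series. After 5 days, MTT reduction was read at 540 and 690 nm using the median OD of three wells. CC50 is the concentration that reduces OD540 of the mock-infected control by 50%.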
(In general: Formazan colour is commonly taken as a measure of viable cells.)

Data set [4] relates to Human immunodeficiency virus 1. As to the kind of experiment: Antiviral activity against wild type HIV1 3B infected in human MT4 cells assessed as inhibition of virus-induced cytopathic effect after 5 days by MTT assay. Format: functional, organism-based. The settings on record: Human immunodeficiency virus 1, 3B, MT4, 120 h. In short, it runs like this:
as §1

A short description of data set [5]: Selectivity index, ratio of CC50 for human MT4 cells to EC50 for wild type HIV1 3B infected in human MT4 cells. Format: toxicity, cell-based. The settings on record: read-out: Ratio CC50/EC50. In a few lines:
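Selectivity index is CC50 in mock-infected MT-4 cells divided by EC50 against HIV-1 IIIB. Both come from the 5-day MTT assay run in parallel on infected and uninfected cells with serial 5-fold dilutions in triplicate.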

Data set [6] concerns Human immunodeficiency virus 1. Kind of data set: Ratio of delavirdine EC50 to compound EC50 for wild type HIV1 3B infected in human MT4 cells. Format: functional.
For data set [7], the system named is Human immunodeficiency virus 1. As to the kind of experiment: Ratio of nevirapine EC50 to compound EC50 for wild type HIV1 3B infected in human MT4 cells. The format is functional.

As for `Cc1cc(C)c(Nc2cc(Oc3c(C)cc(C)cc3C)ncn2)c(C)c1`, the EC50 in data set [1], in data set [2] and in data set [4] was greater than 38.5 µM in each case. Moreover, the CC50 at 120 h in data set [3] is 38.2 µM. Also, in data set [5], the selectivity ratio was less than 1.
Turning to `Cc1cn([C@H]2C[C@H](N=[N+]=[N-])[C@@H](CO)O2)c(=O)[nH]c1=O` [ZIDOVUDINE], the EC50 in data set [2] is 0.006 µM; in data set [4], 0.008 µM. Besides, in data set [3], the CC50 at 120 h was greater than 93.6 µM. For the same compound, the selectivity ratio in data set [5] is greater than 12000.
For the compound `Cc1cc(C#N)cc(C)c1Oc1nc(Nc2ccc(C#N)cc2)nc(N)c1Br` [ETRAVIRINE], the EC50 in data set [1] is greater than 27.8 µM. Also, in data set [5], the selectivity ratio turned out to be 12900.
Turning to `Cc1cc(C)c(Oc2cccc(Nc3ccc(C#N)cc3)c2)c(C)c1`, the EC50 was greater than 52.6 µM in data set [1], greater than 52.6 µM in data set [2] and 0.599 µM in data set [4]. Also, the cytotoxic concentration (CC50) at 120 h in data set [3] was 52.6 µM. In addition, in data set [5], the selectivity ratio amounted to 65.
Consider `Cc1cc(C)c(Nc2cccc(Oc3c(C)cc(C)cc3C)c2)c(C)c1`, for which the EC50 in data set [1] and in data set [4] was greater than 43.6 µM each time. The CC50 at 120 h in data set [3] is 43.6 µM. Besides, the selectivity ratio in data set [5] is less than 1.
As to `CC(C)Nc1cccnc1N1CCN(C(=O)c2cc3cc(NS(C)(=O)=O)ccc3[nH]2)CC1` [DELAVIRDINE], the concentration for a half-maximal effect (EC50) is greater than 4.39 µM in data set [2] and 0.548 µM in data set [4]. Further, the CC50 at 120 h in data set [3] was greater than 4.39 µM. In addition, in data set [5], the selectivity ratio is greater than 8.
As for `Cc1cc(C#N)cc(C)c1Oc1cc(Nc2ccc(C#N)cc2)ncn1`, the EC50 in data set [1] is greater than 292 µM; in data set [2], greater than 292 µM; in data set [4], 0.381 µM. Also, in data set [6], the “Ratio EC50” value is reported as 1.5. In data set [3], the CC50 at 120 h was greater than 292 µM. Also, the selectivity ratio in data set [5] is no less than 740.
With `Cc1ccnc2c1NC(=O)c1cccnc1N2C1CC1` [NEVIRAPINE], the EC50 in data set [2] is no less than 7.6 µM; in data set [4], 0.097 µM. In data set [3], the 50% cytotoxic concentration (CC50) at 120 h was greater than 15 µM. Moreover, the selectivity ratio in data set [5] is greater than 155.
For `Cc1cc(C)c(Nc2cc(Oc3c(C)cc(C#N)cc3C)ncn2)c(C)c1`, the concentration for a half-maximal effect (EC50) in data set [1] was greater than 37.5 µM; in data set [2], greater than 37.5 µM; in data set [4], 5.25 µM. Moreover, the cytotoxic concentration (CC50) at 120 h in data set [3] worked out at 37.5 µM. In addition, the selectivity ratio in data set [5] was found to be 7.
Regarding `Cc1cc(C)c(Oc2cc(Nc3ccc(C#N)cc3)ncn2)c(C)c1`, the values for the half-maximal effective concentration (EC50) in data set [1], in data set [2] and in data set [4] were greater than 42.2 µM, greater than 42.2 µM and 0.049 µM, respectively. Moreover, the “Ratio EC50” value in data set [6] turned out to be 11; in data set [7], 2. The CC50 at 120 h in data set [3] amounted to 42.2 µM. Moreover, the selectivity ratio in data set [5] was 870.
For the compound `Cc1cc(C)c(Nc2cccc(Nc3ccc(C#N)cc3)c2)c(C)c1`, the EC50 in data set [1] was greater than 220 µM; in data set [2], greater than 220 µM; in data set [4], 0.398 µM. The “Ratio EC50” value in data set [6] came to 1.5. The CC50 at 120 h in data set [3] is no less than 220 µM. Further, the selectivity ratio in data set [5] is no less than 552.
